Test results as given in ChEMBL document CHEMBL3414521, “Discovery of the 2-phenyl-4,5,6,7-Tetrahydro-1H-indole as a novel anti-hepatitis C virus targeting scaffold” (Eur J Med Chem, 2015).
The source made the active and inactive calls. The rule behind the calls is not given here.

Columns and labels:
[1] = Cytotoxicity against human Huh7.5 cells after 48 hrs by MTS assay; type: cell-based; details: huh-7, 48 h
Outline: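 Parental Huh7.5 cells grown in DMEM with 10% FCS without G418, 37 °C, 5% CO2; treated at 6–8 doses for 48 h. Viability by MTS bioreduction to formazan; CC50 as concentration halving MTS conversion relative to DMSO controls, mean ± SD of three independent experiments.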

Hepatitis C virus [2] = test: Antiviral activity against HCV genotype 1b infected in HuH7/Rep-Feo1b cells at 50 uM by firefly luciferase reporter gene assay; type: functional; details: for inhibition: Hepacivirus hominis; for inhibition at 50 µM: Huh-7
Outline: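 Replicon reporter cells (gt 1b in Huh7/Rep-Feo1b, firefly luciferase; gt 2a in Huh7.5-FGR-JC1-Rluc2A, Renilla luciferase) kept in DMEM with 10% FCS and 0.5 mg/mL G418, 37 °C, 5% CO2. About 1×10^4 cells per well were treated at 50 μM for 48 h in 1.0% DMSO. Luciferase signal was read relative to DMSO-treated cells as % inhibition.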

Hepatitis C virus [3] = test: Antiviral activity against HCV genotype 2a infected in HuH7.5-FGR-JC1_Rluc2A cells at 50 uM by […] luciferase reporter gene assay; type: functional; details: for inhibition: Hepacivirus hominis
Hepatitis C virus [4] = test: Antiviral activity against HCV genotype 2a infected in HuH7.5-FGR-JC1_Rluc2A cells by […]; type: functional, Hepacivirus hominis
[5] = Selectivity index, ratio of CC50 for human Huh7.5 cells to EC50 for HCV genotype 2a infected in HuH7.5-FGR-JC1_Rluc2A cells; set-up: species or system Huh-7
Hepatitis C virus [6] = test: Antiviral activity against HCV genotype 1b infected in HuH7/Rep-Feo1b cells by firefly luciferase reporter gene assay; type: functional, cell-based, Hepacivirus hominis; details: Huh-7
Outline: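 Huh7 cells carrying autonomously replicating gt 1b replicon with firefly luciferase reporter; ~1×10^4 cells/well treated 48 h, 1.0% DMSO final. Primary screen at 50 μM; actives titrated over 8–12 quarter-log dilutions. Luciferase signal relative to DMSO-treated controls; EC50 from dose-response curves, mean ± SD of three independent experiments.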

[7] = Selectivity index, ratio of CC50 for human Huh7.5 cells to EC50 for HCV genotype 1b infected in HuH7/Rep-Feo1b cells; set-up: species or system Huh-7

| SMILES | CC50 [1] [µM] | inhibition (Hepatitis C virus [2]) | inhibition (Hepatitis C virus [3]) | inhibition at 50 µM (Hepatitis C virus [2]) [%] | inhibition at 50 µM (Hepatitis C virus [3]) [%] | EC50 (Hepatitis C virus [4]) [µM] | Ratio CC50/EC50 [5] | EC50 (Hepatitis C virus [6]) [µM] | Ratio CC50/EC50 [7] |
| --- | --- | --- | --- | --- | --- | --- | --- | --- | --- |
| C[C@@]12C[C@@H]3C(=O)Nc4ccccc4C(=O)N3[C@@H]1CCCCC2=O (racemic) | > 200 | inactive | inactive |  |  |  |  |  |  |
| COc1ccc(NS(=O)(=O)c2ccc(CN3C(=O)c4ccccc4C3=O)cc2)cc1 | > 200 |  |  | 39 | 60 | 22.5 | >9 |  |  |
| O=C1CC(c2nc3ccccc3[nH]2)CN1Cc1ccccc1 (centres undefined) | > 200 | inactive |  |  | 67 | 21.1 | >9 |  |  |
| Cc1ccc2[nH]c(=O)c(CN(Cc3ccc(F)cc3)C(=O)c3ccc(NC(=N)N)cc3)cc2c1 | > 200 |  |  | 54 | 29 |  |  |  |  |
| O=C(O)CCn1c(-c2ccccc2)cc2ccccc21 |  |  |  | 26 | 54 |  |  |  |  |
| COc1ccc(CN2CC(C)n3c(nc4cccnc43)C2=O)c(OC)c1 (racemic) | > 200 |  |  | 45 | 48 |  |  |  |  |
| Cc1ccc2[nH]c(=O)c(CN(Cc3ccccc3)C(=O)c3ccc(NC(=N)N)cc3)cc2c1 | > 200 | inactive |  |  | 44 |  |  |  |  |
| CCn1cc(C(=O)Nc2ccccc2C(N)=O)c(=O)c2cc(OC)ccc21 | 85.6 |  |  | 17 | 65 | 20.6 | 4 |  |  |
| CC(C(N)=O)n1c(-c2ccccc2)cc2c1CCCC2 (centres undefined) | 156 |  |  | 50 | 83 | 15.4 | >10 |  |  |
| CCn1cc(-c2ccccc2)c(C(N)=O)c1C | > 200 |  |  | 49 | 66 | 23.6 | >8 |  |  |
| O=C1CC(c2nc3ccccc3[nH]2)CN1C1CCCCC1 (centres undefined) | > 200 |  |  | 19 | 72 | 15.6 | >13 |  |  |
| COc1cccc(C(=O)Nc2cc(C)nc3ccc(C)cc23)c1 | < 25 |  |  | 88 | 99 |  |  |  |  |
| CCOC(=O)[C@@H](C)N1C(=O)C(=O)c2ccccc21 | > 200 |  |  | 19 | 85 | 7.3 | >27 |  |  |
| Cc1ccc(CN(Cc2cc3cc(C)ccc3[nH]c2=O)C(=O)c2ccc(CN3CCN(C)CC3)cc2)cc1 | < 25 |  |  | 92 | 99 |  |  |  |  |
| C[C@@]12CC3C(=O)N4[C@H](C[C@@]5(C)C(=O)CCCC[C@@H]45)C(=O)N3[C@@H]1CCCCC2=O (mixture of isomers) | > 200 | inactive |  |  | 28 |  |  |  |  |
| Cc1nc2c(c(C)nn2-c2ccccc2)c(C)c1CCC(=O)O | > 200 | inactive |  |  | 78 | 11.7 | >17 |  |  |
| CCOC(=O)C(C)n1c(-c2ccccc2)cc2c1CCCC2 (racemic) | 84.3 |  |  | 74 | 95 | 13.7 | 6 | 13.2 | 6 |
| CC(=O)N[C@@]12CCN(C(=O)OC(C)(C)C)C[C@@H]1CN(C(=O)OC(C)(C)C)C2 (racemic) | > 200 | inactive |  |  | 43 |  |  |  |  |
| COC(=O)c1cc(C(=O)O)cc(-c2cc3c(n2Cc2ccccc2)CCCC3)c1 | 45.6 |  |  | 81 | 96 | 9.9 | >5 | 35.8 | >1 |

| SMILES | CC50 [1] [µM] | inhibition (Hepatitis C virus [2]) | inhibition (Hepatitis C virus [3]) | inhibition at 50 µM (Hepatitis C virus [2]) [%] | inhibition at 50 µM (Hepatitis C virus [3]) [%] | EC50 (Hepatitis C virus [4]) [µM] | Ratio CC50/EC50 [5] | EC50 (Hepatitis C virus [6]) [µM] | Ratio CC50/EC50 [7] |
| --- | --- | --- | --- | --- | --- | --- | --- | --- | --- |
| Oc1ccccc1-c1cc2c(n1Cc1ccccc1)CCCC2 | 48.9 |  |  | 96 | 99 | 6.5 | 8 | 9.2 | 5 |
| O=C(O)c1cc(-c2ccncc2)nc2ccccc12 | > 200 | inactive |  |  | 49 |  |  |  |  |
| Cc1nn(Cc2ccccc2)c(C)c1C(=O)O | > 200 |  | inactive | 19 |  |  |  |  |  |
| CC(=O)c1cn(CC(=O)O)c2ccccc12 | > 200 | inactive |  |  | 55 |  |  |  |  |
| Br.CC(=O)[C@]12CCN(Cc3ccccc3)C[C@H]1[C@H](c1ccccc1)NC2 (racemic) | > 200 | inactive |  |  | 76 | 17.4 | >11 |  |  |
| Br.CC(=O)N[C@]12CCN(Cc3ccccc3)C[C@H]1[C@H](c1ccccc1)NC2 (racemic) | > 200 | inactive |  |  | 73 | 4.9 | >41 |  |  |
| Cc1cccc(N2CC(c3nc4ccccc4[nH]3)CC2=O)c1 (centres undefined) | > 200 |  |  | 21 | 77 | 17.3 | >12 |  |  |
| Cc1ccc2[nH]c(=O)c(CN(CCc3ccccc3)C(=O)c3ccc(OCCN(C)C)cc3)cc2c1 | > 200 |  |  | 45 | 61 | 24.8 | >8 |  |  |
| O=C(O)C1CCCN(S(=O)(=O)c2ccccc2)C1 (racemic) | > 200 | inactive |  |  | 62 | 28.1 | >7 |  |  |
| CC1(CO)CCN2CCCCC21 (racemic) | > 200 |  |  | 50 | 25 |  |  |  |  |
| NC(=O)Cn1c(-c2ccccc2)cc2c1CCCC2 | > 200 |  |  | 37 | 48 |  |  |  |  |
| Cc1nn(Cc2ccccc2)c(C)c1CC(=O)O | > 200 | inactive |  |  | 14 |  |  |  |  |
| C=CCn1c(-c2ccccc2)cc2c1CCCC2 | 119 |  |  | 35 | 69 | 32.1 | 4 |  |  |
| CCn1cc(-c2ccccc2)c(C(=O)O)c1C | > 200 | inactive |  |  | 36 |  |  |  |  |
| O=C(O)C1CC(=O)N(CCc2c[nH]c3ccccc23)C1 (centres undefined) | > 200 |  |  | 22 | 51 | 48.5 | >4 |  |  |
| c1ccc(Cn2c(-c3cccnc3)cc3c2CCCC3)cc1 | < 25 |  |  | 92 | 99 |  |  |  |  |
| O=C(O)c1nn(Cc2ccccc2)c2ccccc12 | > 200 | inactive |  |  | 46 |  |  |  |  |
| CC1CN(C(=O)c2ccccc2)c2ccccc2NC1=O (centres undefined) | > 200 |  |  | 21 | 77 | 14.1 | >14 |  |  |
